Measurements: ChEMBL document CHEMBL4689842, “EUbOPEN Chemogenomics Library wave 1” (2021)

System: HEK-293T
Experiment: Multiplex assay against HEK293T;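 for Population Tubulin-Different-Phenotype (%): share of the cells with healthy nuclei that show this phenotype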
Format: toxicity, cell-based
Conditions: human
Method in brief: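 Four dyes were applied at seeding to live cells: Hoechst33342, BioTracker Green Microtubule Cytoskeleton Dye, MitoTracker Red and Annexin V Alexa Fluor 680. Imaging after compound addition used a CQ1 microscope at 37°C and 5% CO2. CellPathfinder machine-learning gating then sorted cells into Hoechst high-intensity objects or normal cells, normal cells into healthy, pyknosed or fragmented nuclei, and pyknosed cells into mitotic or apoptotic, with tubulin, mitochondrial-mass and membrane-permeability phenotypes given as per cents of healthy-nucleus cells.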

[1] = 12 h, 1 µM, compound concentration 1 uM, replicate 1
[2] = 12 h, 1 µM, compound concentration 1 uM, replicate 2
[3] = 12 h, 10 µM, compound concentration 10 uM, replicate 1
[4] = 12 h, 10 µM, compound concentration 10 uM, replicate 2
[5] = 24 h, 1 µM, compound concentration 1 uM, replicate 1
[6] = 24 h, 1 µM, compound concentration 1 uM, replicate 2
[7] = 24 h, 10 µM, compound concentration 10 uM, replicate 1
[8] = 24 h, 10 µM, compound concentration 10 uM, replicate 2
[9] = 48 h, 1 µM, compound concentration 1 uM, replicate 1
[10] = 48 h, 1 µM, compound concentration 1 uM, replicate 2
[11] = 48 h, 10 µM, compound concentration 10 uM, replicate 1
[12] = 48 h, 10 µM, compound concentration 10 uM, replicate 2

`Cc1nc(Cc2cccc(C(F)(F)F)c2)sc1-c1ccc(C(N)=O)nc1` [TP-024n] was tested, and the “Population Apoptotic (%)” value [1] was 41%, the “Population Fragmented Nuclei (%)” value [1] was 7% and the “Population Healthy Nuclei (%)” value [1] was 53%. For the same compound, the “Population Hoechst High Intensity Objects (%)” value [1] was 14%, the “Population Membrane Permeable-Phenotype (%)” value [1] was 2% and the “Population Mitochondria Different-Phenotype (%)” value [1] was 65%. The “Population Mitotic Cells (%)” value [1] was 58%, the “Population Normal (%)” value [1] was 85% and the “Population Pyknosed Nuclei (%)” value [1] was 39%. For the same compound, the “Population Tubulin-Different-Phenotype (%)” value [1] was 41%, the “Total Cell Count” value [1] was 435 and the “Population Apoptotic (%)” value [2] was 10%. For the same compound, the “Population Fragmented Nuclei (%)” value [2] was 2%, the “Population Healthy Nuclei (%)” value [2] was 47% and the “Population Hoechst High Intensity Objects (%)” value [2] was 5%. The “Population Membrane Permeable-Phenotype (%)” value [2] was 9%, the “Population Mitochondria Different-Phenotype (%)” value [2] was 22% and the “Population Mitotic Cells (%)” value [2] was 89%. For the same compound, the “Population Normal (%)” value [2] was 94%, the “Population Pyknosed Nuclei (%)” value [2] was 50% and the “Population Tubulin-Different-Phenotype (%)” value [2] was 26%. The “Total Cell Count” value [2] was 212, the “Population Apoptotic (%)” value [3] was 50% and the “Population Fragmented Nuclei (%)” value [3] was 11%. For the same compound, the “Population Healthy Nuclei (%)” value [3] was 29%, the “Population Hoechst High Intensity Objects (%)” value [3] was 12% and the “Population Membrane Permeable-Phenotype (%)” value [3] was 0%. For the same compound, the “Population Mitochondria Different-Phenotype (%)” value [3] was 91%, the “Population Mitotic Cells (%)” value [3] was 49% and the “Population Normal (%)” value [3] was 87%. For the same compound, the “Population Pyknosed Nuclei (%)” value [3] was 59%, the “Population Tubulin-Different-Phenotype (%)” value [3] was 59% and the “Total Cell Count” value [3] was 316. The “Population Apoptotic (%)” value [4] was 25%, the “Population Fragmented Nuclei (%)” value [4] was 8% and the “Population Healthy Nuclei (%)” value [4] was 25%. The “Population Hoechst High Intensity Objects (%)” value [4] was 9%, the “Population Membrane Permeable-Phenotype (%)” value [4] was 6% and the “Population Mitochondria Different-Phenotype (%)” value [4] was 66%. For the same compound, the “Population Mitotic Cells (%)” value [4] was 75%, the “Population Normal (%)” value [4] was 90% and the “Population Pyknosed Nuclei (%)” value [4] was 65%. The “Population Tubulin-Different-Phenotype (%)” value [4] was 30%, the “Total Cell Count” value [4] was 141 and the “Population Apoptotic (%)” value [5] was 49%. For the same compound, the “Population Fragmented Nuclei (%)” value [5] was 9%, the “Population Healthy Nuclei (%)” value [5] was 50% and the “Population Hoechst High Intensity Objects (%)” value [5] was 11%. For the same compound, the “Population Membrane Permeable-Phenotype (%)” value [5] was 2%, the “Population Mitochondria Different-Phenotype (%)” value [5] was 55% and the “Population Mitotic Cells (%)” value [5] was 50%. The “Population Normal (%)” value [5] was 88%, the “Population Pyknosed Nuclei (%)” value [5] was 40% and the “Population Tubulin-Different-Phenotype (%)” value [5] was 28%. The “Total Cell Count” value [5] was 429, the “Population Apoptotic (%)” value [6] was 19% and the “Population Fragmented Nuclei (%)” value [6] was 4%. For the same compound, the “Population Healthy Nuclei (%)” value [6] was 62%, the “Population Hoechst High Intensity Objects (%)” value [6] was 2% and the “Population Membrane Permeable-Phenotype (%)” value [6] was 5%. The “Population Mitochondria Different-Phenotype (%)” value [6] was 24%, the “Population Mitotic Cells (%)” value [6] was 80% and the “Population Normal (%)” value [6] was 97%. The “Population Pyknosed Nuclei (%)” value [6] was 33%, the “Population Tubulin-Different-Phenotype (%)” value [6] was 36% and the “Total Cell Count” value [6] was 239. The “Population Apoptotic (%)” value [7] was 51%, the “Population Fragmented Nuclei (%)” value [7] was 11% and the “Population Healthy Nuclei (%)” value [7] was 31%. The “Population Hoechst High Intensity Objects (%)” value [7] was 17%, the “Population Membrane Permeable-Phenotype (%)” value [7] was 3% and the “Population Mitochondria Different-Phenotype (%)” value [7] was 86%. The “Population Mitotic Cells (%)” value [7] was 48%, the “Population Normal (%)” value [7] was 82% and the “Population Pyknosed Nuclei (%)” value [7] was 57%. For the same compound, the “Population Tubulin-Different-Phenotype (%)” value [7] was 52%, the “Total Cell Count” value [7] was 338 and the “Population Apoptotic (%)” value [8] was 36%. For the same compound, the “Population Fragmented Nuclei (%)” value [8] was 10%, the “Population Healthy Nuclei (%)” value [8] was 30% and the “Population Hoechst High Intensity Objects (%)” value [8] was 10%. For the same compound, the “Population Membrane Permeable-Phenotype (%)” value [8] was 2%, the “Population Mitochondria Different-Phenotype (%)” value [8] was 65% and the “Population Mitotic Cells (%)” value [8] was 63%. The “Population Normal (%)” value [8] was 89%, the “Population Pyknosed Nuclei (%)” value [8] was 59% and the “Population Tubulin-Different-Phenotype (%)” value [8] was 50%. The “Total Cell Count” value [8] was 148, the “Population Apoptotic (%)” value [9] was 32% and the “Population Fragmented Nuclei (%)” value [9] was 12%. For the same compound, the “Population Healthy Nuclei (%)” value [9] was 50%, the “Population Hoechst High Intensity Objects (%)” value [9] was 9% and the “Population Membrane Permeable-Phenotype (%)” value [9] was 4%. For the same compound, the “Population Mitochondria Different-Phenotype (%)” value [9] was 25%, the “Population Mitotic Cells (%)” value [9] was 67% and the “Population Normal (%)” value [9] was 90%. For the same compound, the “Population Pyknosed Nuclei (%)” value [9] was 37%, the “Population Tubulin-Different-Phenotype (%)” value [9] was 25% and the “Total Cell Count” value [9] was 594. For the same compound, the “Population Apoptotic (%)” value [10] was 17%, the “Population Fragmented Nuclei (%)” value [10] was 5% and the “Population Healthy Nuclei (%)” value [10] was 80%. The “Population Hoechst High Intensity Objects (%)” value [10] was 2%, the “Population Membrane Permeable-Phenotype (%)” value [10] was 5% and the “Population Mitochondria Different-Phenotype (%)” value [10] was 5%. The “Population Mitotic Cells (%)” value [10] was 82%, the “Population Normal (%)” value [10] was 97% and the “Population Pyknosed Nuclei (%)” value [10] was 13%. For the same compound, the “Population Tubulin-Different-Phenotype (%)” value [10] was 19%, the “Total Cell Count” value [10] was 464 and the “Population Apoptotic (%)” value [11] was 53%. For the same compound, the “Population Fragmented Nuclei (%)” value [11] was 18%, the “Population Healthy Nuclei (%)” value [11] was 27% and the “Population Hoechst High Intensity Objects (%)” value [11] was 12%. The “Population Membrane Permeable-Phenotype (%)” value [11] was 2%, the “Population Mitochondria Different-Phenotype (%)” value [11] was 69% and the “Population Mitotic Cells (%)” value [11] was 46%. For the same compound, the “Population Normal (%)” value [11] was 87%, the “Population Pyknosed Nuclei (%)” value [11] was 53% and the “Population Tubulin-Different-Phenotype (%)” value [11] was 42%. The “Total Cell Count” value [11] was 373, the “Population Apoptotic (%)” value [12] was 46% and the “Population Fragmented Nuclei (%)” value [12] was 10%. The “Population Healthy Nuclei (%)” value [12] was 39%, the “Population Hoechst High Intensity Objects (%)” value [12] was 5% and the “Population Membrane Permeable-Phenotype (%)” value [12] was 6%. For the same compound, the “Population Mitochondria Different-Phenotype (%)” value [12] was 54%, the “Population Mitotic Cells (%)” value [12] was 53% and the “Population Normal (%)” value [12] was 94%. The “Population Pyknosed Nuclei (%)” value [12] was 50%, the “Population Tubulin-Different-Phenotype (%)” value [12] was 60% and the “Total Cell Count” value [12] was 164.
